{"data": "Experimental data pooled from the literature", "target": "Serine/threonine-protein kinase MAK (MAK, Homo sapiens, UniProt P20794)", "One construct used (P20794 1-623)": "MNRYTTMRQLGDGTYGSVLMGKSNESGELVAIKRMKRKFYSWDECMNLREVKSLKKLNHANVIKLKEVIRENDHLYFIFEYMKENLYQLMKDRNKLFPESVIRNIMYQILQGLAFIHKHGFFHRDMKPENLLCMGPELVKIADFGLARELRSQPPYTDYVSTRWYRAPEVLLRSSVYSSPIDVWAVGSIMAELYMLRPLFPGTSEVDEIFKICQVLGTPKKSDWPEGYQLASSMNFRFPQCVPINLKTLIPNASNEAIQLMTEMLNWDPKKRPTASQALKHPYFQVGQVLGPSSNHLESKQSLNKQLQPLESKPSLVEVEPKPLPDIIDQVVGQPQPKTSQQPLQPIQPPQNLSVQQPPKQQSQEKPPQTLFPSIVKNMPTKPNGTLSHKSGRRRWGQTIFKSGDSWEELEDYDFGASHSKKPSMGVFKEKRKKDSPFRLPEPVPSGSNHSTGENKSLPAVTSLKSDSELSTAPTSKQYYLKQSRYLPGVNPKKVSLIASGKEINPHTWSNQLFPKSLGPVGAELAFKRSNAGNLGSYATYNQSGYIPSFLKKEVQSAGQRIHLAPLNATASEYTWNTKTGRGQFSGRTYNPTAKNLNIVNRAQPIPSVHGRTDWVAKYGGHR", "note": "Lines come from different studies, so protocols differ."}
{"SMILES": "c1cncc(-c2cccc(Nc3nccc(NC4CCCCC4)n3)c2)c1", "observed": "binding", "method": "competition with immobilised ligand", "tested at": "10 µM", "remaining binding": "61%"}
{"SMILES": "O=C(Nc1cccnn1)N1CCC(=Cc2cccc(Oc3ccc(C(F)(F)F)cn3)c2)CC1", "observed": "cell-free assay", "method": "competition with immobilised ligand", "tested at": "1 µM", "remaining binding": "100%"}
{"SMILES": "C=CC(=O)N1CCC(C(=O)NCC(=O)N2CCN(c3nc(-c4cnc(N)nc4C(F)F)nc(N4CCOCC4)n3)CC2)CC1", "observed": "binding", "method": "competition with immobilised ligand", "tested at": "1 µM", "remaining binding": "100%"}
{"SMILES": "O=C(NCC1CCOCC1)c1n[nH]cc1NC(=O)c1c(F)cccc1F", "observed": "binding", "method": "competition with immobilised ligand", "tested at": "1 µM", "remaining binding": "56%"}
{"SMILES": "CCN1CCN(Cc2ccc(C(=O)Nc3ccc(C)c(Oc4ccc5c(c4)CC(=O)N5)c3)cc2C(F)(F)F)CC1", "observed": "binding", "method": "competition with immobilised ligand", "tested at": "1 µM", "remaining binding": "100%"}
{"SMILES": "FC(F)(F)Oc1cccc(-c2cnc3ccc(-c4ccncc4)nn23)c1", "observed": "cell-free assay", "method": "competition with immobilised ligand", "tested at": "5 µM", "remaining binding": "99%"}
{"SMILES": "O=C(NCCCN1CCOCC1)c1ccc(Nc2ncc(Cl)c(-c3ccc(Cl)s3)n2)cc1", "observed": "binding", "method": "competition with immobilised ligand", "tested at": "1 µM", "remaining binding": "100%"}
{"SMILES": "O=C1CCc2cc(Nc3cc(OC4CCOCC4)c([N+](=O)[O-])cc3Cl)ccc2N1", "observed": "cell-free assay", "method": "competition with immobilised ligand", "tested at": "1 µM", "remaining binding": "100%"}
{"SMILES": "O=C(c1ccc(Nc2nccc(-c3cc4ccccc4s3)n2)cc1)N1CCC(N2CCCC2)CC1", "observed": "binding", "method": "competition with immobilised ligand", "tested at": "1 µM", "remaining binding": "100%"}
{"SMILES": "CN(c1nccc(-c2cnn3ncccc23)n1)C1CC1", "observed": "binding", "tested at": "1 µM", "remaining binding": "100%"}
{"SMILES": "COc1cnc(Nc2cccc(S(N)(=O)=O)c2)nc1N1CCN(c2ccccc2)CC1", "observed": "binding", "method": "competition with immobilised ligand", "tested at": "1 µM", "remaining binding": "100%"}
{"SMILES": "Nc1ncc2c(n1)-c1c([nH]c3ccc(C#CC4CC4)cc13)CCCC2", "observed": "binding", "method": "competition with immobilised ligand", "tested at": "1 µM", "remaining binding": "100%"}
{"SMILES": "CN(CCCC(F)(F)F)c1nccc(-c2cnn3ncccc23)n1", "observed": "binding", "tested at": "1 µM", "remaining binding": "100%"}
{"SMILES": "CNC(=O)Nc1ccc2c(c1)[C@@]1(CC2)OC(=O)N(CC(=O)N(Cc2ccc(F)cc2)[C@@H](C)C(F)(F)F)C1=O", "observed": "cell-free assay", "method": "competition with immobilised ligand", "tested at": "1 µM", "remaining binding": "100%"}
{"SMILES": "Cc1cnn2ncc(-c3ccnc(N(C)C)n3)c2c1", "observed": "binding", "tested at": "1 µM", "remaining binding": "46%"}
{"SMILES": "O=C(Nc1cnc(Oc2ccc(F)cc2)nc1)N1CCc2ncccc2[C@@H]1c1ccc(F)cc1", "observed": "cell-free assay", "method": "competition with immobilised ligand", "tested at": "1 µM", "remaining binding": "100%"}
{"SMILES": "C[C@H]1CCN(c2nccc(-c3cnn4ncccc34)n2)C1", "observed": "binding", "tested at": "1 µM", "remaining binding": "66%"}
{"SMILES": "CCCCN(CCCC)C(=O)CN1C[C@H](c2cc(OC)c3c(c2)OCO3)[C@@H](C(=O)O)[C@@H]1CC(C)(C)CCC", "observed": "cell-free assay", "method": "competition with immobilised ligand", "tested at": "1 µM", "remaining binding": "100%"}
{"SMILES": "N[C@H]1CCN(c2nccc(-c3cnn4ncccc34)n2)C1", "observed": "binding", "tested at": "1 µM", "remaining binding": "78%"}
{"SMILES": "NS(=O)(=O)c1cc(NC(=O)Cc2ccccc2)ccc1Oc1cccc(Cl)c1", "observed": "cell-free assay", "method": "competition with immobilised ligand", "tested at": "1 µM", "remaining binding": "100%"}
{"SMILES": "CC1CCCN1c1nccc(-c2cnn3ncccc23)n1 (stereo not shown)", "observed": "binding", "tested at": "1 µM", "remaining binding": "100%"}
{"SMILES": "O=C(c1ccc(Nc2ncc(Cl)c(-c3ccc(Cl)s3)n2)cc1)N1CCC(N2CCCC2)CC1", "observed": "binding", "method": "competition with immobilised ligand", "tested at": "1 µM", "remaining binding": "85%"}
